Experimental data as given in ChEMBL document CHEMBL3259770, “Structure-activity relationship studies of the tricyclic indoline resistance-modifying agent” (J Med Chem, 2014).
Values after ≈ are worked out from the molar mass of the structure shown.

Experiments:
[1] = test system: Staphylococcus aureus; experiment: Antibacterial activity against methicillin-resistant Staphylococcus aureus ATCC BAA-44 after overnight incubation by broth microdilution assay in presence of 4 ug/ml amoxicillin and 2 ug/ml clavulanic acid; assay type: functional
In short: (§1)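 Resensitization screen: compound from a 5 mg/mL DMSO stock, 2-fold serially diluted in MHB from 32 μg/mL final. Antibiotic was held at its CLSI-susceptible level: amoxicillin/clavulanic acid 4/2 μg/mL, cefazolin 8 μg/mL, meropenem 4 μg/mL. Final MRSA inoculum OD600 0.001, overnight at 37 °C with shaking. MRC was the concentration giving no visible overnight growth.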

[2] = test system: Staphylococcus aureus; experiment: Antibacterial activity against methicillin-resistant Staphylococcus aureus ATCC 33592 after overnight incubation by broth microdilution assay in presence of 4 ug/ml meropenem; assay type: functional; in short: as §1
[3] = test system: Staphylococcus aureus; experiment: Antibacterial activity against methicillin-resistant Staphylococcus aureus ATCC BAA-44 after overnight incubation by broth microdilution assay in presence of 8 ug/ml cefazolin; assay type: functional; in short: as §1
[4] = Cytotoxicity against human HeLa cells after 24 hrs by CellTiter-Glo assay; assay type: cell-based
In short: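 HeLa cells seeded at 20 000 cells/well in DMEM with 10% FCS and 1% penicillin/streptomycin, grown 16 h at 37 °C, 5% CO2. Medium renewed, then compound added in DMSO to final 0.5–32 μg/mL, triplicate series. After 24 h at 37 °C, plates equilibrated to room temperature and viability read by CellTiter-Glo luminescence.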

| SMILES | MRC [1] [µg/mL] | MRC [2] [µg/mL] | MRC [3] [µg/mL] | GI50 at 24 h [4] [µg/mL] |
| --- | --- | --- | --- | --- |
| C=C1CCC[C@@H]2Nc3c(F)cc(Br)cc3[C@]12CCNS(=O)(=O)c1ccc(Cl)cc1 | 2 | 4 | 4 | 18.1 (≈ 36.2 µM) |
| C=C1CCC[C@@H]2Nc3ccc(Br)cc3[C@]12CCNS(=O)(=O)c1ccccn1 | 32 | 32 | 32 |  |
| C=C1CCC[C@@H]2Nc3ccc(C)cc3[C@]12CCNS(=O)(=O)c1ccc(Cl)cc1 | 16 | 32 | 16 |  |
| C=C1CCC[C@@H]2Nc3c(F)cc(Br)cc3[C@]12CCN | >32 | 16 | 32 | 16.2 (≈ 49.8 µM) |
| C=C1CCC[C@@H]2Nc3c(F)cc(Br)cc3[C@]12CCNS(=O)(=O)c1ccc(NC(C)=O)cc1 | 32 | 16 | 32 | 32 (≈ 61.3 µM) |
| C=C1CCC[C@@H]2Nc3c(F)cc(Br)cc3[C@]12CCNS(=O)(=O)c1ccc(OC)cc1 | 8 | 8 | 4 | 49 (≈ 98.9 µM) |
| C=C1CCC[C@@H]2Nc3ccc(Br)cc3[C@]12CCNS(=O)(=O)c1ccc(C#N)cc1 | 16 | 16 | 8 |  |
| C=C1CCC[C@@H]2Nc3c(F)cc(Br)cc3[C@]12CCNS(=O)(=O)c1ccc(I)cc1 | 4 | 4 | 2 | 19.6 (≈ 33.1 µM) |
| C=C1CCC[C@@H]2Nc3ccc(Cl)cc3[C@]12CCNS(=O)(=O)c1ccc(Cl)cc1 | 8 | 8 | 4 | 35 (≈ 80 µM) |
| C=C1CCC[C@@H]2Nc3ccc(Br)cc3[C@]12CCNC(=O)c1ccc(Cl)cc1 | >32 | >32 | >32 |  |
| C=C1CCC[C@@H]2Nc3ccc(Br)cc3[C@]12CCNS(=O)(=O)c1ccccc1 | 8 | 16 | 8 |  |
| C=C1CCC[C@@H]2Nc3cc(Br)ccc3[C@]12CCNS(=O)(=O)c1ccc(Cl)cc1 | 16 | 16 | 16 |  |
| C=C1CCC[C@@H]2Nc3c(Br)cccc3[C@]12CCNS(=O)(=O)c1ccc(Cl)cc1 | >32 | 8 | 32 |  |
| C=C1CCC[C@@H]2Nc3ccc(Br)cc3[C@]12CCNS(=O)(=O)c1ccc(NC(C)=O)cc1 | >32 | 32 | >32 |  |
| C=C1CCC[C@@H]2Nc3ccccc3[C@]12CCNS(=O)(=O)c1ccc(Cl)cc1 | 16 | 16 | 16 |  |
| C=C1CCC[C@@H]2Nc3c(F)cc(Br)cc3[C@]12CCNS(=O)(=O)c1ccc(C(F)(F)F)cc1 | 4 | 4 | 4 | 8.7 (≈ 16.3 µM) |
| C=C1CCC[C@@H]2N(S(=O)(=O)c3ccc(Cl)cc3)c3ccc(Br)cc3[C@]12CCNS(=O)(=O)c1ccc(Cl)cc1 | >32 | >32 | >32 |  |
| C=C1CCC[C@@H]2Nc3ccc(Br)cc3[C@]12CCN(S(=O)(=O)c1ccc(Cl)cc1)S(=O)(=O)c1ccc(Cl)cc1 | >32 | >32 | >32 |  |

| SMILES | MRC [1] [µg/mL] | MRC [2] [µg/mL] | MRC [3] [µg/mL] | GI50 at 24 h [4] [µg/mL] |
| --- | --- | --- | --- | --- |
| C=C1CCC[C@@H]2N(C)c3ccc(Br)cc3[C@]12CCNS(=O)(=O)c1ccc(Cl)cc1 | >32 | >32 | >32 |  |
| C=C1CCC[C@@H]2Nc3ccc(Br)cc3[C@]12CCNS(=O)(=O)c1ccc(F)cc1 | >32 | >32 | >32 |  |
| C=C1CCC[C@@H]2Nc3ccc(Br)cc3[C@]12CCNS(=O)(=O)c1ccc(C)cc1 | >32 | >32 | >32 |  |
| C=C1CCC[C@@H]2Nc3c(ccc4ccccc34)[C@]12CCNS(=O)(=O)c1ccc(Cl)cc1 | >32 | >32 | >32 |  |
| C=C1CCC[C@@H]2Nc3c(Cl)cc(Cl)cc3[C@]12CCNS(=O)(=O)c1ccc(Cl)cc1 | 4 | 4 | 4 | 13.6 (≈ 28.8 µM) |
| C=C1CCC[C@@H]2Nc3ccc(Br)cc3[C@]12CCNS(=O)(=O)c1ccc([N+](=O)[O-])cc1 | >32 | >32 | >32 |  |
| C=C1CCC[C@@H]2Nc3ccc(Br)cc3[C@]12CCN(C(=O)c1ccc(Cl)cc1)S(=O)(=O)c1ccc(Cl)cc1 | >32 | >32 | >32 |  |
| C=C1CCC[C@@H]2Nc3ccc(Br)cc3[C@]12CCNS(=O)(=O)c1ccc(N)cc1 | 16 | 16 | 16 |  |
| C=C1CCC[C@@H]2Nc3ccc(Br)cc3[C@]12CCNS(=O)(=O)c1ccc(Cl)cc1Cl | 8 | 4 | >32 |  |
| C=C1CCC[C@@H]2Nc3ccc(OC)cc3[C@]12CCNS(=O)(=O)c1ccc(Cl)cc1 | >32 | >32 | >32 |  |
| C=C1CCC[C@@H]2Nc3cccc(Br)c3[C@]12CCNS(=O)(=O)c1ccc(Cl)cc1 | 32 | 16 | 16 |  |
| C=C1CCC[C@@H]2N(C(=O)c3ccc(Cl)cc3)c3ccc(Br)cc3[C@]12CCNS(=O)(=O)c1ccc(Cl)cc1 | >32 | >32 | >32 |  |
| C=C1CCC[C@@H]2Nc3c(F)cc(Cl)cc3[C@]12CCNS(=O)(=O)c1ccc(Cl)cc1 | 16 | 32 | 16 |  |
| C=C1CCC[C@@H]2Nc3ccc(F)cc3[C@]12CCNS(=O)(=O)c1ccc(Cl)cc1 | 16 | 16 | 16 |  |
| C=C1CCC[C@@H]2Nc3ccc(Br)cc3[C@]12CCNC(=O)CCCC | >32 | 32 | >32 |  |
| C=C1CCC[C@@H]2Nc3ccc(Br)cc3[C@]12CCN | 32 | 32 | 32 |  |
| C=C1CCC[C@@H]2Nc3ccc(Br)cc3[C@]12CCNC(=O)C(F)(F)F | >32 | 32 | >32 |  |
| C=C1CCC[C@@H]2Nc3ccc(Br)cc3[C@]12CCN(C)S(=O)(=O)c1ccc(Cl)cc1 | >32 | >32 | >32 |  |
